The values below come from ChEMBL document CHEMBL1122578, “A colon-specific drug-delivery system based on drug glycosides and the glycosidases of colonic bacteria” (J Med Chem, 1984).

What all share (assay type): functional, organism-based
Assay [1] concerns Rattus norvegicus. The experiment in a line: Recovery of steroid from cecum at 3h after administration of 7.5 mg of the compound. The following applies: Caecum. In short, it runs like this:
(§1)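 Male Sprague-Dawley rats (ca. 250 g), fasted 16 h, water withdrawn ≥30 min before dosing; glucoside 7.5 mg by gastric intubation in 0.5 mL water/95% EtOH (3:1). Killed by CO2 then thoracotomy at 3–6 h; small intestine and cecum removed. Contents (MeOH) and tissues (0.01 M KH2PO4) homogenized with internal-standard steroid, centrifuged, filtered, quantified by C-18 HPLC-UV (MeOH/0.01 M KH2PO4 56.5:43.5); mean of four animals.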

The subject of assay [2] is Rattus norvegicus. The experiment in a line: Recovery of steroid from cecum at 5 hr after administration of 7.5 mg of the compound. The following applies: Caecum. Summed up: as §1
In assay [3] the test system is Rattus norvegicus. The experiment in a line: Recovery of steroid from cecum at 6 hr after administration of 7.5 mg of the compound. The settings on record: Caecum. In short, it runs like this: as §1
In assay [4] the test system is Rattus norvegicus. The assay is described as follows: Recovery of steroid from small intestine at 3h after administration of 7.5 mg of the compound. Summed up: as §1
Assay [5] concerns Rattus norvegicus. The experiment in a line: Recovery of steroid from small intestine at 4 hr after administration of 7.5 mg of the compound. In short, it runs like this: as §1
For assay [6], the system named is Rattus norvegicus. The assay is described as follows: Recovery of steroid from small intestine at 5 hr after administration of 7.5 mg of the compound. Summed up: as §1
Assay [7] deals with Rattus norvegicus. The assay is described as follows: Recovery of steroid from small intestine at 6 hr after administration of 7.5 mg of the compound. Summed up:
as §1

Assay [8] has as its system Rattus norvegicus. The experiment in a line: Recovery of steroid from cecum at 4 hr after administration of 7.5 mg of the compound. The following applies: Caecum. In short, it runs like this: as §1
Assay [9] concerns Rattus norvegicus. The assay is described as follows: Recovery of glucoside from cecum at 3h after administration of 7.5 mg of the compound. The settings on record: Caecum. In short, it runs like this:
as §1

Assay [10] relates to Rattus norvegicus. The assay is described as follows: Recovery of glucoside from cecum at 4 hr after administration of 7.5 mg of the compound. The following applies: Caecum. Summed up: as §1
The test system of assay [11] is Rattus norvegicus. The experiment in a line: Recovery of glucoside from cecum at 5 hr after administration of 7.5 mg of the compound. The following applies: Caecum. In short, it runs like this:
as §1

The subject of assay [12] is Rattus norvegicus. The assay is described as follows: Recovery of glucoside from cecum at 6 hr after administration of 7.5 mg of the compound. The following applies: Caecum. In short, it runs like this: as §1
In assay [13] the test system is Rattus norvegicus. The experiment in a line: Recovery of glucoside from small intestine at 3h after administration of 7.5 mg of the compound. In short, it runs like this: as §1
Assay [14] relates to Rattus norvegicus. The assay is described as follows: Recovery of glucoside from small intestine at 4 hr after administration of 7.5 mg of the compound. In short, it runs like this: as §1
Assay [15] has as its system Rattus norvegicus. The experiment in a line: Recovery of glucoside from small intestine at 5 hr after administration of 7.5 mg of the compound. Summed up:
as §1

Assay [16] has as its system Rattus norvegicus. The experiment in a line: Recovery of glucoside from small intestine at 6 hr after administration of 7.5 mg of the compound. In short, it runs like this: as §1
Assay [17] relates to Rattus norvegicus. The experiment in a line: Recovery of glucoside from cecum at 3h after administration of 7.5 mg. The following applies: Caecum. In short, it runs like this: as §1

Structures are written as SMILES.

With `C[C@]12C=CC(=O)C=C1CC[C@@H]1[C@@H]2[C@@H](O)C[C@@]2(C)[C@H]1CC[C@]2(O)C(=O)CO`, the Recovery with Rattus norvegicus [1] turned out to be 0 mg; in the assay on Rattus norvegicus [2] it was 0.57 mg; in the assay on Rattus norvegicus [3], 0.29 mg; with Rattus norvegicus [4] it was 0.3 mg; in the assay on Rattus norvegicus [5] it was 0.18 mg; in the assay with Rattus norvegicus [6], 0.09 mg. Moreover, the Recovery came to 0.03 mg with Rattus norvegicus [7] and 0 mg with Rattus norvegicus [8].

Regarding `C[C@]12C=CC(=O)C=C1CC[C@@H]1[C@@H]2C(O)C[C@@]2(C)[C@H]1CC[C@]2(O)C(=O)CO[C@@H]1O[C@H](CO)[C@@H](O)[C@H](O)[C@H]1O` (some centres not stated), the Recovery came to 0 mg with Rattus norvegicus [9]; 0 mg in the assay on Rattus norvegicus [10]; 0 mg in the assay with Rattus norvegicus [11]; 0.06 mg in the assay with Rattus norvegicus [12]; 1.57 mg with Rattus norvegicus [13]; 1.73 mg in the assay on Rattus norvegicus [14]. In addition, the figures for the Recovery with Rattus norvegicus [15] and with Rattus norvegicus [16] were 0.19 mg and 0.18 mg, respectively.

Take `C[C@@H]1CC2C3CCC4=CC(=O)C=CC4(C)[C@@]3(F)C(O)CC2(C)[C@@]1(O)C(=O)CO[C@@H]1O[C@H](CO)[C@@H](O)[C@H](O)[C@H]1O` (some centres not stated): the Recovery with Rattus norvegicus [17] was 0.21 mg; with Rattus norvegicus [10], 0.02 mg; in the assay on Rattus norvegicus [11], 0.23 mg; in the assay with Rattus norvegicus [12], 0.04 mg; with Rattus norvegicus [13], 5.61 mg; in the assay with Rattus norvegicus [14], 5 mg. The Recovery in the assay with Rattus norvegicus [15] was 0.24 mg; in the assay on Rattus norvegicus [16], 0.94 mg.

With `C[C@@H]1C[C@H]2[C@@H]3CCC4=CC(=O)C=C[C@]4(C)[C@@]3(F)[C@@H](O)C[C@]2(C)[C@@]1(O)C(=O)CO`, the Recovery in the assay with Rattus norvegicus [1] worked out at 0.09 mg; in the assay on Rattus norvegicus [2], 2.24 mg; with Rattus norvegicus [3], 1.66 mg; with Rattus norvegicus [4], 0.13 mg; with Rattus norvegicus [5], 0.11 mg; in the assay on Rattus norvegicus [6] it was 0.12 mg. Besides, the Recovery came out at 0.18 mg with Rattus norvegicus [7] and 0.05 mg with Rattus norvegicus [8].
